{"data": "Experimental data from different studies", "target": "NT-3 growth factor receptor (NTRK3, Homo sapiens, UniProt Q16288)", "note": "Protocols differ between the studies behind these lines."}
{"Structure (SMILES)": "C[C@@H](c1ccc(-n2cnc3c(N)ncnc32)cc1)N1CCc2nn(C)c(Cc3ccccc3)c2C1=O", "observed": "binding", "technique": "competition with immobilised ligand", "concentration": "0.1 µM", "remaining binding": "40%"}
{"Structure (SMILES)": "CNC(=O)Nc1ccc2c(c1)CC[C@@]21OC(=O)N(CC(=O)N(Cc2ccc(F)cc2)[C@@H](C)C(F)(F)F)C1=O", "observed": "cell-free assay", "technique": "competition with immobilised ligand", "concentration": "1 µM", "remaining binding": "84%"}
{"Structure (SMILES)": "C[C@@H]1CCN(c2nccc(-c3cnn4ncccc34)n2)C1", "observed": "binding", "concentration": "1 µM", "remaining binding": "70%"}
{"Structure (SMILES)": "O=C(c1ccc(Nc2nccc(-c3cc4ccccc4s3)n2)cc1)N1CCC(N2CCCC2)CC1", "observed": "binding", "technique": "competition with immobilised ligand", "concentration": "1 µM", "remaining binding": "71%"}
{"Structure (SMILES)": "c1cnn2ncc(-c3ccnc(N4CCC45COC5)n3)c2c1", "observed": "binding", "concentration": "1 µM", "remaining binding": "73%"}
{"Structure (SMILES)": "COc1cnc(Nc2cccc(S(N)(=O)=O)c2)nc1N1CCN(c2ccccc2)C(=O)C1", "observed": "binding", "technique": "competition with immobilised ligand", "concentration": "1 µM", "remaining binding": "100%"}
{"Structure (SMILES)": "Nc1ncc2c(n1)-c1c([nH]c3ccc(C#CC4CC4)cc13)CCCC2", "observed": "binding", "technique": "competition with immobilised ligand", "concentration": "1 µM", "remaining binding": "99%"}
{"Structure (SMILES)": "COc1ncc2cc3ccccc3nc2c1C#N", "observed": "cell-free assay", "technique": "competition with immobilised ligand", "concentration": "5 µM", "remaining binding": "74%"}
{"Structure (SMILES)": "O=C(Nc1c[nH]nc1C(=O)NC1CCNCC1)c1cc(F)cc(F)c1", "observed": "binding", "technique": "competition with immobilised ligand", "concentration": "1 µM", "remaining binding": "100%"}
{"Structure (SMILES)": "O=C(c1ccc(Nc2ncc(Cl)c(-c3cc4ccccc4s3)n2)cc1)N1CCC(N2CCCC2)CC1", "observed": "binding", "technique": "competition with immobilised ligand", "concentration": "1 µM", "remaining binding": "36%"}
{"Structure (SMILES)": "O=C(Nc1cccnn1)N1CC(C/C=C/c2cncc(Oc3ccc(C(F)(F)F)cn3)n2)C1", "observed": "cell-free assay", "technique": "competition with immobilised ligand", "concentration": "1 µM", "remaining binding": "85%"}
{"Structure (SMILES)": "O=C(NCCCN1CCOCC1)c1ccc(Nc2nccc(-c3cc4ccccc4s3)n2)cc1", "observed": "binding", "technique": "competition with immobilised ligand", "concentration": "1 µM", "remaining binding": "75%"}
{"Structure (SMILES)": "CC(=O)N1CCC(c2ccc(C(=O)NC(=N)N)cc2C(F)(F)F)CC1", "observed": "cell-free assay", "technique": "competition with immobilised ligand", "concentration": "1 µM", "remaining binding": "100%"}
{"Structure (SMILES)": "CN(c1nccc(-c2cnn3ncccc23)n1)C1CC1", "observed": "binding", "concentration": "1 µM", "remaining binding": "100%"}
{"Structure (SMILES)": "O=C(NCc1ncc(C(F)(F)F)cc1Cl)c1ccc2c(c1)C1(CCS(=O)(=O)CC1)[C@@H](C1CC1)N2S(=O)(=O)c1ccc(F)cc1", "observed": "cell-free assay", "technique": "competition with immobilised ligand", "concentration": "1 µM", "remaining binding": "71%"}
{"Structure (SMILES)": "COc1ccnn2ncc(-c3ccnc(N(C)C)n3)c12", "observed": "binding", "concentration": "1 µM", "remaining binding": "81%"}
{"Structure (SMILES)": "CCC(=O)N[C@H]1CC[C@@H](C(=O)N(C)c2ccc(-c3nc4ccccc4o3)cc2)C1", "observed": "cell-free assay", "technique": "competition with immobilised ligand", "concentration": "1 µM", "remaining binding": "32%"}
{"Structure (SMILES)": "CN(CCCC(F)(F)F)c1nccc(-c2cnn3ncccc23)n1", "observed": "binding", "concentration": "1 µM", "remaining binding": "100%"}
{"Structure (SMILES)": "Cn1cc(Cl)c2c(Oc3c(F)cc(Nc4cc(Cl)nc(N)n4)cc3F)ccnc21", "observed": "cell-free assay", "technique": "competition with immobilised ligand", "concentration": "0.1 µM", "remaining binding": "76%"}
{"Structure (SMILES)": "C=CC(=O)N1CCC(C(=O)NCC(=O)N2CCN(c3nc(-c4cnc(N)nc4C(F)F)nc(N4CCOCC4)n3)CC2)CC1", "observed": "binding", "technique": "competition with immobilised ligand", "concentration": "1 µM", "remaining binding": "86%"}
{"Structure (SMILES)": "C[C@H](NC(=O)c1cnc2n1[C@](C)(Cc1ccc(C#N)cc1)C(=O)N2c1cc(Cl)c(F)c(Cl)c1)C(=O)NC1(c2ccccn2)CC1", "observed": "cell-free assay", "technique": "competition with immobilised ligand", "concentration": "1 µM", "remaining binding": "100%"}
{"Structure (SMILES)": "N[C@@H]1CCN(c2nccc(-c3cnn4ncccc34)n2)C1", "observed": "binding", "concentration": "1 µM", "remaining binding": "100%"}
